From ChEMBL document CHEMBL1156597, “Structure-activity relationship of kahalalide F synthetic analogues” (J Med Chem, 2008)

Assays:
[1] = tested on: PANC-1; test: Cytotoxicity against human PANC1 cells after 48 hrs by SRB assay; format: functional; settings: PANC-1, 48 h; for CC50: read-out: LC50 (the source's name)
Method in brief: (§1)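 Cells grown in RPMI 1640 with 10% FBS and penicillin/streptomycin at 37 °C and 5% CO₂, trypsinized, then seeded at 5 × 10³/well. After 18 h drug-free attachment, samples in DMSO/EtOH/PBS (0.5:0.5:99) were added for 48 h continuous exposure. Cells were fixed with cold TCA (1 h, 4 °C) and stained with SRB (10 min). Tris-solubilized stain read at 490 nm. Triplicate wells, mean ± SD; GI₅₀ derived.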

[2] = tested on: HeLa; test: Cytotoxicity against human HeLa cells after 48 hrs by SRB assay; format: functional; settings: for CC50: read-out: LC50 (the source's name); method in brief: as §1
[3] = tested on: A549; test: Cytotoxicity against human A549 cells after 48 hrs by SRB assay; format: functional, cell-based; settings: Homo sapiens, A549, 48 h; method in brief: as §1
[4] = tested on: SK-BR-3; test: Cytotoxicity against human SKBR3 cells after 48 hrs by SRB assay; format: functional; settings: SK-BR-3, 48 h; for CC50: read-out: LC50 (the source's name); method in brief: as §1
[5] = Cytotoxicity against human IGROV cells after 48 hrs by SRB assay; format: functional; settings: for CC50: read-out: LC50 (the source's name); method in brief: as §1
[6] = Cytotoxicity against human HeLa-APL cells after 48 hrs by SRB assay; format: functional; method in brief: as §1
[7] = Cytotoxicity against human IGROV-ET cells after 48 hrs by SRB assay; format: functional; settings: for CC50: read-out: LC50 (the source's name); method in brief: as §1
[8] = tested on: LoVo; test: Cytotoxicity against human doxorubicin resistant LoVo cells after 48 hrs by SRB assay; format: functional; settings: for CC50: read-out: LC50 (the source's name); method in brief: as §1
[9] = tested on: SK-MEL-28; test: Cytotoxicity against human SK-MEL-28 cells after 48 hrs by SRB assay; format: functional, cell-based; settings: Homo sapiens, SK-MEL-28, 48 h; for CC50: read-out: LC50 (the source's name); method in brief: as §1
[10] = tested on: DU-145; test: Cytotoxicity against human DU145 cells after 48 hrs by SRB assay; format: functional, cell-based; settings: Homo sapiens, DU-145, 48 h; for CC50: read-out: LC50 (the source's name); method in brief: as §1
[11] = tested on: HT-29; test: Cytotoxicity against human HT29 cells after 48 hrs by SRB assay; format: functional, cell-based; settings: Homo sapiens, HT-29, 48 h; for CC50: read-out: LC50 (the source's name); method in brief: as §1
[12] = tested on: K562; test: Cytotoxicity against human K562 cells after 48 hrs by SRB assay; format: functional; settings: K562, 48 h; for CC50: read-out: LC50 (the source's name); method in brief: as §1
[13] = tested on: LNCaP; test: Cytotoxicity against human LNcaP cells after 48 hrs by SRB assay; format: functional; settings: for CC50: read-out: LC50 (the source's name); method in brief: as §1
[14] = tested on: LoVo; test: Cytotoxicity against human LoVo cells after 48 hrs by SRB assay; format: functional; settings: for CC50: read-out: LC50 (the source's name)

`C/C=C1\NC(=O)[C@H](Cc2ccccc2)NC(=O)[C@@H](C(C)C)NC(=O)[C@@H]([C@H](C)CC)NC(=O)[C@H](NC(=O)[C@H](NC(=O)[C@H](CCCNC(=O)CCOCCOCCN)NC(=O)[C@H]2CCCN2C(=O)[C@H](NC(=O)[C@@H](NC(=O)[C@@H](NC(=O)[C@H](NC(=O)CCCC(C)C)C(C)C)[C@@H](C)O)C(C)C)C(C)C)[C@H](C)CC)[C@H](C)OC(=O)[C@H](C(C)C)NC1=O` gave a GI50 [1] of 1.25 µM, a TGI [1] of 1.06 µM and a CC50 [1] of 1.6 µM. For the same compound, the GI50 [2] was 0.711 µM, the TGI [2] was 0.942 µM and the CC50 [2] was 0.944 µM. The GI50 [3] was 0.595 µM, the LC50 [3] was 0.35 µM and the GI50 ([3]; read-out: GI50) was 4.92 µM. The TGI [4] was 0.235 µM, the GI50 ([4]; read-out: GI50) was 0.248 µM and the CC50 [4] was 0.111 µM. For the same compound, the GI50 [5] was 0.134 µM, the GI50 ([5]; read-out: GI50) was 0.176 µM and the CC50 [5] was 0.262 µM. For the same compound, the GI50 [6] was 0.515 µM, the LC50 (concentration giving 50% net cell kill) [6] was 0.852 µM and the TGI [6] was 0.658 µM. For the same compound, the GI50 [7] was 0.287 µM, the GI50 ([7]; read-out: GI50) was 0.195 µM and the CC50 [7] was 0.51 µM. For the same compound, the CC50 [8] was 0.0295 µM, the GI50 [9] was 0.956 µM and the GI50 ([9]; read-out: GI50) was 0.952 µM. For the same compound, the CC50 [9] was 0.954 µM, the GI50 [10] was 0.852 µM and the GI50 ([10]; read-out: GI50) was 0.738 µM. For the same compound, the CC50 [10] was 0.982 µM, the CC50 [11] was 0.39 µM and the CC50 [12] was 0.159 µM. The CC50 [13] was 0.866 µM and the CC50 [14] was 0.301 µM.
`C/C=C1\NC(=O)[C@H](CCC2CCCCC2)NC(=O)[C@@H](C(C)C)NC(=O)[C@@H]([C@@H](C)CC)NC(=O)[C@H](NC(=O)[C@H](NC(=O)[C@H](CCCN)NC(=O)[C@H]2CCCN2C(=O)[C@H](NC(=O)[C@@H](NC(=O)[C@@H](NC(=O)[C@H](NC(=O)CCCC(C)C)C(C)C)[C@@H](C)O)C(C)C)C(C)C)[C@@H](C)CC)[C@@H](C)OC(=O)[C@H](C(C)C)NC1=O` showed a GI50 [1] of 1.12 µM, a TGI [1] of 1.29 µM and a CC50 [1] of 1.49 µM. For the same compound, the GI50 [2] was 0.304 µM, the TGI [2] was 0.313 µM and the CC50 [2] was 0.5 µM. The GI50 [3] was 0.857 µM, the LC50 [3] was 0.959 µM and the GI50 ([3]; read-out: GI50) was 0.756 µM. It also gave a TGI [4] of 0.205 µM, a GI50 ([4]; read-out: GI50) of 0.165 µM and a CC50 [4] of 0.256 µM. For the same compound, the GI50 [5] was 0.372 µM, the GI50 ([5]; read-out: GI50) was 0.276 µM and the CC50 [5] was 0.378 µM. It also gave a GI50 [6] of 0.319 µM, an LC50 (concentration giving 50% net cell kill) [6] of 0.617 µM and a TGI [6] of 0.499 µM. For the same compound, the GI50 [7] was 0.312 µM, the GI50 ([7]; read-out: GI50) was 0.232 µM and the CC50 [7] was 0.35 µM. For the same compound, the GI50 [8] was 0.224 µM, the TGI [8] was 0.258 µM and the CC50 [8] was 0.296 µM. The TGI [9] was 1 µM, the GI50 ([9]; read-out: GI50) was 1.02 µM and the CC50 [9] was 0.983 µM. For the same compound, the GI50 [10] was 0.472 µM, the GI50 ([10]; read-out: GI50) was 0.464 µM and the CC50 [10] was 0.553 µM. It also gave a GI50 [11] of 0.294 µM, a TGI [11] of 0.352 µM and a CC50 [11] of 0.359 µM. It also gave a GI50 [12] of 1.42 µM, a TGI [12] of 1.41 µM and a CC50 [12] of 1.39 µM. The GI50 [13] was 0.384 µM, the TGI [13] was 0.625 µM and the CC50 [13] was 0.661 µM. It also gave a GI50 [14] of 0.266 µM, a TGI [14] of 0.282 µM and a CC50 [14] of 0.298 µM.
In the case of `C/C=C1\NC(=O)[C@H](Cc2c[nH]c3ccccc23)NC(=O)[C@@H](C(C)C)NC(=O)[C@@H]([C@H](C)CC)NC(=O)[C@H](NC(=O)[C@H](NC(=O)[C@H](CCCN)NC(=O)[C@H]2CCCN2C(=O)[C@H](NC(=O)[C@@H](NC(=O)[C@@H](NC(=O)[C@H](NC(=O)CCCC(C)C)C(C)C)[C@@H](C)O)C(C)C)C(C)C)[C@H](C)CC)[C@H](C)OC(=O)[C@H](C(C)C)NC1=O`, the CC50 [1] is reported as 2.39 µM, the GI50 [2] is reported as 1.36 µM and the TGI [2] is reported as 1.13 µM. For the same compound, the CC50 [2] was 0.935 µM, the LC50 [3] was 1.38 µM and the TGI [3] was 1.49 µM. The GI50 ([3]; read-out: GI50) was 1.61 µM, the TGI [4] was 0.383 µM and the GI50 ([4]; read-out: GI50) was 0.345 µM. It also gave a CC50 [4] of 0.425 µM, a GI50 [5] of 0.0718 µM and a GI50 ([5]; read-out: GI50) of 0.0875 µM. The CC50 [5] was 0.0574 µM, the GI50 [6] was 1.36 µM and the LC50 (concentration giving 50% net cell kill) [6] was 0.975 µM. It also gave a TGI [6] of 1.15 µM, a GI50 [7] of 0.439 µM and a GI50 ([7]; read-out: GI50) of 0.461 µM. It also gave a CC50 [7] of 0.418 µM, a GI50 [8] of 0.507 µM and a TGI [8] of 0.659 µM. For the same compound, the CC50 [8] was 1.47 µM, the CC50 [9] was 1.39 µM and the GI50 [10] was 0.823 µM. It also gave a GI50 ([10]; read-out: GI50) of 0.832 µM, a CC50 [10] of 0.785 µM and a GI50 [11] of 1.05 µM. The TGI [11] was 1.51 µM, the CC50 [11] was 1.19 µM and the GI50 [12] was 4.84 µM. For the same compound, the TGI [12] was 4.7 µM, the CC50 [12] was 2.55 µM and the GI50 [13] was 2.06 µM. The TGI [13] was 1.61 µM, the CC50 [13] was 1.4 µM and the GI50 [14] was 0.628 µM. The TGI [14] was 0.957 µM and the CC50 [14] was 1.43 µM.
`C/C=C1\NC(=O)[C@H](Cc2ccccc2Cl)NC(=O)[C@@H](C(C)C)NC(=O)[C@@H]([C@H](C)CC)NC(=O)[C@H](NC(=O)[C@H](NC(=O)[C@H](CCCN)NC(=O)[C@H]2CCCN2C(=O)[C@H](NC(=O)[C@@H](NC(=O)[C@@H](NC(=O)[C@H](NC(=O)CCCC(C)C)C(C)C)[C@@H](C)O)C(C)C)C(C)C)[C@H](C)CC)[C@H](C)OC(=O)[C@H](C(C)C)NC1=O` showed a GI50 [1] of 1.51 µM, a TGI [1] of 1.7 µM and a CC50 [1] of 1.7 µM. It also gave a GI50 [2] of 0.274 µM, a TGI [2] of 0.506 µM and a CC50 [2] of 0.889 µM. It also gave a GI50 [3] of 0.659 µM, an LC50 [3] of 1.04 µM and a GI50 ([3]; read-out: GI50) of 0.418 µM. For the same compound, the GI50 [4] was 0.0568 µM, the GI50 ([4]; read-out: GI50) was 0.0549 µM and the CC50 [4] was 0.111 µM. For the same compound, the GI50 [5] was 0.118 µM, the GI50 ([5]; read-out: GI50) was 0.0723 µM and the CC50 [5] was 0.204 µM. For the same compound, the GI50 [6] was 0.312 µM, the LC50 (concentration giving 50% net cell kill) [6] was 0.931 µM and the TGI [6] was 0.533 µM. The GI50 [7] was 0.142 µM, the GI50 ([7]; read-out: GI50) was 0.0973 µM and the CC50 [7] was 0.196 µM. The GI50 [8] was 0.0443 µM, the TGI [8] was 0.0469 µM and the CC50 [8] was 0.0851 µM. For the same compound, the GI50 [9] was 0.638 µM, the GI50 ([9]; read-out: GI50) was 0.386 µM and the CC50 [9] was 1.05 µM. It also gave a GI50 [10] of 0.391 µM, a GI50 ([10]; read-out: GI50) of 0.18 µM and a CC50 [10] of 0.67 µM. It also gave a GI50 [11] of 0.089 µM, a TGI [11] of 0.113 µM and a CC50 [11] of 0.144 µM. For the same compound, the GI50 [12] was 1.85 µM, the TGI [12] was 1.85 µM and the CC50 [12] was 1.85 µM. For the same compound, the GI50 [13] was 0.0928 µM, the TGI [13] was 0.359 µM and the CC50 [13] was 0.832 µM. It also gave a GI50 [14] of 0.0434 µM, a TGI [14] of 0.0635 µM and a CC50 [14] of 0.111 µM.
